Source: ChEMBL document CHEMBL4152378, “Discovery of a Branched Peptide That Recognizes the Rev Response Element (RRE) RNA and Blocks HIV-1 Replication” (J Med Chem, 2018)
Residues, ends and D or L forms follow the SMILES beside them. *: point of attachment. X1 = N[C@@H](CCCCNC(=O)c1cnccn1)C(=O)N[C@@H](CCCCNC(=O)c1cnccn1)C(=O)N[C@@H](CCCCNC(=O)c1cnccn1)C(=O)*; Pyrazinecarbonyl = O=C(c1cnccn1)*

Columns and labels:
[1] = Binding affinity to HIV1 rev response element 2B RNA by 2-AP based displacement assay; parameters: species or system Human immunodeficiency virus 1
Method in brief: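 2-AP-labeled RRE IIB (0.1 μM) refolded at 95 °C 3 min, snap-cooled; titrated with peptide 0–20 μM in 10 mM potassium phosphate, 100 mM KCl, 1 mM MgCl2, 20 mM NaCl, pH 7.0; excitation 310 nm, emission decrease at 372 nm; Kd from Hill fit; at least duplicate, SD. Competition lines include 10-fold excess unlabeled RNA/DNA competitor.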

[2] = system: Human immunodeficiency virus 1; assay: Binding affinity to HIV1 RRE RNA in HEK293T cells transfected with HIV1 CMV driven GagPol-RRE plasmid assessed as reduction in Rev-RRE dependent nuclear export by measuring intracellular p24 levels at 70 uM after 48 hrs by ELISA relative to control; assay type: cell-based
Method in brief: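 HEK 293T cells transfected with Rev and CMV-driven GagPol-RRE plasmids plus luciferase control; peptides added 5 h after transfection at 70 μM; cells lysed ~48 h post-transfection and intracellular p24 quantified by ELISA as percent inhibition.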

Compound	Kd [1] [nM]	inhibition [2] [%]
N=C(N)N[C@H]1CN[C@@H](C(=O)N2C[C@H](N)C[C@@H]2C(=O)N2C[C@H](N)C[C@@H]2C(=O)NCCCC[C@H](NC(=O)[C@H]2C[C@@H](N)CN2C(=O)[C@H]2C[C@@H](N)CN2C(=O)[C@H]2C[C@@H](NC(=N)N)CN2)C(=O)N[C@@H](CCCCNC(=O)c2cnccn2)C(=O)N[C@@H](Cc2cccc3ccccc23)C(=O)N2C[C@H](N)C[C@@H]2C(=O)N[C@@H](Cc2ccc(O)cc2)C(N)=O)C1	2980	–
N=C(N)N[C@@H]1C[C@H](C(=O)NCCN(CC(=O)N[C@@H](CCCCNC(=O)c2ccc(B(O)O)cc2)C(=O)N[C@@H](Cc2ccc(O)cc2)C(N)=O)C(=O)Cn2cnc3c(=O)[nH]c(N)nc32)N(C(=O)[C@H](CCCCNC(=O)[C@H]2C[C@@H](NC(=N)N)CN2C(=O)[C@H]2C[C@@H](NC(=N)N)CN2C(=O)[C@H]2C[C@@H](N)CN2)NC(=O)[C@H]2C[C@@H](NC(=N)N)CN2C(=O)[C@H]2C[C@@H](NC(=N)N)CN2C(=O)[C@H]2C[C@@H](N)CN2)C1	410	> 50
N=C(N)N[C@@H]1C[C@H](C(=O)N[C@@H](Cc2ccc(O)cc2)C(N)=O)N(C(=O)[C@H](CCCCNC(=O)c2ccc(B(O)O)cc2)NC(=O)[C@H](CCCCNC(=O)c2ccc(B(O)O)cc2)NC(=O)[C@H](CCCCNC(=O)[C@H]2C[C@@H](N)CN2C(=O)[C@H]2C[C@@H](N)CN2C(=O)[C@H]2C[C@@H](NC(=N)N)CN2)NC(=O)[C@H]2C[C@@H](N)CN2C(=O)[C@H]2C[C@@H](N)CN2C(=O)[C@H]2C[C@@H](NC(=N)N)CN2)C1	4460	–
N=C(N)N[C@@H]1C[C@H](C(=O)NCCCC[C@H](NC(=O)[C@H]2C[C@@H](NC(=N)N)CN2C(=O)[C@H]2C[C@@H](N)CN2C(=O)[C@H]2C[C@@H](NC(=N)N)CN2)C(=O)N[C@@H](CCCCNC(=O)c2cnccn2)C(=O)N[C@@H](CCCCNC(=O)c2cnccn2)C(=O)NCCN(CC(=O)N[C@@H](Cc2ccc(O)cc2)C(N)=O)C(=O)Cn2cnc3c(=O)[nH]c(N)nc32)N(C(=O)[C@H]2C[C@@H](N)CN2C(=O)[C@H]2C[C@@H](NC(=N)N)CN2)C1	1120	> 50
N=C(N)N[C@H]1CN[C@@H](C(=O)N[C@@H](CCCCNC(=O)c2ccc(B3OC(=O)c4cc(O)ccc4O3)cc2)C(=O)N[C@@H](CCCCNC(=O)c2ccc(B3OC(=O)c4cc(O)ccc4O3)cc2)C(=O)NCCCC[C@H](NC(=O)[C@H](CCCCNC(=O)c2ccc(B3OC(=O)c4cc(O)ccc4O3)cc2)NC(=O)[C@H](CCCCNC(=O)c2ccc(B3OC(=O)c4cc(O)ccc4O3)cc2)NC(=O)[C@H]2C[C@@H](NC(=N)N)CN2)C(=O)N[C@@H](CCCCNC(=O)c2ccc(B3OC(=O)c4cc(O)ccc4O3)cc2)C(=O)N[C@@H](CCCCNC(=O)c2cnccn2)C(=O)N[C@@H](Cc2cccc3ccccc23)C(=O)N[C@@H](Cc2ccc(O)cc2)C(N)=O)C1	> 10000	–
N=C(N)N[C@@H]1C[C@H](C(=O)N[C@@H](CCCCNC(=O)c2cnccn2)C(=O)N2C[C@H](N)C[C@@H]2C(=O)N[C@@H](Cc2ccc(O)cc2)C(N)=O)N(C(=O)[C@H](CCCCNC(=O)[C@H]2C[C@@H](N)CN2C(=O)[C@H]2C[C@@H](N)CN2C(=O)[C@H]2C[C@@H](NC(=N)N)CN2)NC(=O)[C@H]2C[C@@H](N)CN2C(=O)[C@H]2C[C@@H](N)CN2C(=O)[C@H]2C[C@@H](NC(=N)N)CN2)C1	1320	–
N=C(N)N[C@H]1CN[C@@H](C(=O)N2C[C@H](N)C[C@@H]2C(=O)NCCN(CC(=O)NCCCC[C@H](NC(=O)CN(CCNC(=O)[C@H]2C[C@@H](N)CN2C(=O)[C@H]2C[C@@H](NC(=N)N)CN2)C(=O)Cn2cnc3c(=O)[nH]c(N)nc32)C(=O)NCCN(CC(=O)N[C@@H](CCCCNC(=O)c2ccc(B3OC(=O)c4cc(O)ccc4O3)cc2)C(=O)N[C@@H](CCCCNC(=O)c2cnccn2)C(=O)N[C@@H](Cc2ccc(O)cc2)C(N)=O)C(=O)Cn2cnc3c(=O)[nH]c(N)nc32)C(=O)Cn2cnc3c(=O)[nH]c(N)nc32)C1	1180	–
N=C(N)N[C@@H]1C[C@H](C(=O)N[C@@H](Cc2ccc(O)cc2)C(N)=O)N(C(=O)[C@H](Cc2cccc3ccccc23)NC(=O)[C@H](CCCCNC(=O)c2cnccn2)NC(=O)[C@H](CCCCNC(=O)[C@H](Cc2cccc3ccccc23)NC(=O)[C@H](CCCCNC(=O)c2ccc(B3OC(=O)c4cc(O)ccc4O3)cc2)NC(=O)[C@H]2C[C@@H](NC(=N)N)CN2)NC(=O)[C@H](Cc2cccc3ccccc23)NC(=O)[C@H](CCCCNC(=O)c2ccc(B3OC(=O)c4cc(O)ccc4O3)cc2)NC(=O)[C@H]2C[C@@H](NC(=N)N)CN2)C1	4960	–
N=C(N)N[C@@H]1C[C@H](C(=O)N2C[C@H](NC(=N)N)C[C@@H]2C(=O)N[C@@H](CCCCNC(=O)c2cnccn2)C(=O)N[C@@H](Cc2ccc(O)cc2)C(N)=O)N(C(=O)[C@H](CCCCNC(=O)[C@H](CCCCNC(=O)c2cnccn2)NC(=O)[C@H]2C[C@@H](N)CN2C(=O)CN(CCN)C(=O)Cn2cnc3c(=O)[nH]c(N)nc32)NC(=O)[C@H](CCCCNC(=O)c2cnccn2)NC(=O)[C@H]2C[C@@H](N)CN2C(=O)CN(CCN)C(=O)Cn2cnc3c(=O)[nH]c(N)nc32)C1	1640	> 50
N=C(N)N[C@@H]1C[C@H](C(=O)N[C@@H](Cc2ccc(O)cc2)C(N)=O)N(C(=O)[C@H](CCCCNC(=O)c2cnccn2)NC(=O)[C@H](Cc2cccc3ccccc23)NC(=O)[C@H](CCCCNC(=O)[C@H](CCCCNC(=O)c2ccc(B(O)O)cc2)NC(=O)[C@H]2C[C@@H](N)CN2C(=O)[C@H]2C[C@@H](NC(=N)N)CN2)NC(=O)[C@H](CCCCNC(=O)c2ccc(B(O)O)cc2)NC(=O)[C@H]2C[C@@H](N)CN2C(=O)[C@H]2C[C@@H](NC(=N)N)CN2)C1	1500	> 50
N=C(N)N[C@@H]1C[C@H](C(=O)N2C[C@H](N)C[C@@H]2C(=O)N[C@@H](Cc2ccc(O)cc2)C(N)=O)N(C(=O)CN(CCNC(=O)[C@H](CCCCNC(=O)[C@H]2C[C@@H](NC(=N)N)CN2C(=O)[C@H]2C[C@@H](N)CN2C(=O)[C@@H](N)CCCCNC(=O)c2cnccn2)NC(=O)[C@H]2C[C@@H](NC(=N)N)CN2C(=O)[C@H]2C[C@@H](N)CN2C(=O)[C@@H](N)CCCCNC(=O)c2cnccn2)C(=O)Cn2cnc3c(=O)[nH]c(N)nc32)C1	1110	–
N=C(N)N[C@H]1CN[C@@H](C(=O)N2C[C@H](N)C[C@@H]2C(=O)N2C[C@H](N)C[C@@H]2C(=O)NCCCC[C@H](NC(=O)[C@H]2C[C@@H](N)CN2C(=O)[C@H]2C[C@@H](N)CN2C(=O)[C@H]2C[C@@H](NC(=N)N)CN2)C(=O)N[C@@H](CCCCNC(=O)c2cnccn2)C(=O)NCCN(CC(=O)N2C[C@H](N)C[C@@H]2C(=O)N[C@@H](Cc2ccc(O)cc2)C(N)=O)C(=O)Cn2cnc3c(=O)[nH]c(N)nc32)C1	1020	–
NC(=O)[C@H](Cc1ccc(O)cc1)NC(=O)[C@H]1C[C@@H](N)CN1C(=O)CN(CCNC(=O)[C@H](CCCCNC(=O)c1cnccn1)NC(=O)[C@H](CCCCNC(=O)[C@H](Cc1cccc2ccccc12)NC(=O)[C@H](CCCCNC(=O)c1ccc(B(O)O)cc1)NC(=O)[C@H]1C[C@@H](N)CN1)NC(=O)[C@H](Cc1cccc2ccccc12)NC(=O)[C@H](CCCCNC(=O)c1ccc(B(O)O)cc1)NC(=O)[C@H]1C[C@@H](N)CN1)C(=O)Cn1cnc2c(=O)[nH]c(N)nc21	3180	–
N=C(N)N[C@H]1CN[C@@H](C(=O)N2C[C@H](N)C[C@@H]2C(=O)N2C[C@H](N)C[C@@H]2C(=O)NCCCC[C@H](NC(=O)[C@H]2C[C@@H](N)CN2C(=O)[C@H]2C[C@@H](N)CN2C(=O)[C@H]2C[C@@H](NC(=N)N)CN2)C(=O)NCCN(CC(=O)NCCN(CC(=O)N2C[C@H](N)C[C@@H]2C(=O)N[C@@H](Cc2ccc(O)cc2)C(N)=O)C(=O)Cn2cnc3c(=O)[nH]c(N)nc32)C(=O)Cn2cnc3c(=O)[nH]c(N)nc32)C1	1760	–
N=C(N)N[C@@H]1C[C@H](C(=O)N2C[C@H](NC(=N)N)C[C@@H]2C(=O)N[C@@H](CCCCNC(=O)c2cnccn2)C(=O)N[C@@H](Cc2ccc(O)cc2)C(N)=O)N(C(=O)[C@H](CCCCNC(=O)[C@H](CCCCNC(=O)c2cnccn2)NC(=O)[C@H]2C[C@@H](N)CN2C(=O)[C@H]2C[C@@H](NC(=N)N)CN2)NC(=O)[C@H](CCCCNC(=O)c2cnccn2)NC(=O)[C@H]2C[C@@H](N)CN2C(=O)[C@H]2C[C@@H](NC(=N)N)CN2)C1	1300	–
N=C(N)N[C@H]1CN[C@@H](C(=O)N2C[C@H](N)C[C@@H]2C(=O)N[C@@H](Cc2cccc3ccccc23)C(=O)NCCCC[C@H](NC(=O)[C@H](Cc2cccc3ccccc23)NC(=O)[C@H]2C[C@@H](N)CN2C(=O)[C@H]2C[C@@H](NC(=N)N)CN2)C(=O)NCCN(CC(=O)NCCN(CC(=O)N[C@@H](Cc2cccc3ccccc23)C(=O)N[C@@H](Cc2ccc(O)cc2)C(N)=O)C(=O)Cn2cnc3c(=O)[nH]c(N)nc32)C(=O)Cn2cnc3c(=O)[nH]c(N)nc32)C1	660	–
NC(=O)[C@H](Cc1ccc(O)cc1)NC(=O)[C@H](CCCCNC(=O)c1cnccn1)NC(=O)[C@H](CCCCNC(=O)c1cnccn1)NC(=O)[C@H](CCCCNC(=O)c1cnccn1)NC(=O)[C@H](CCCCNC(=O)[C@H](CCCCNC(=O)c1cnccn1)NC(=O)[C@H](CCCCNC(=O)c1cnccn1)NC(=O)[C@@H](N)CCCCNC(=O)c1cnccn1)NC(=O)[C@H](CCCCNC(=O)c1cnccn1)NC(=O)[C@H](CCCCNC(=O)c1cnccn1)NC(=O)[C@@H](N)CCCCNC(=O)c1cnccn1 (H-K(Pyrazinecarbonyl)K(Pyrazinecarbonyl)K(Pyrazinecarbonyl)K(X1)K(Pyrazinecarbonyl)K(Pyrazinecarbonyl)K(Pyrazinecarbonyl)Y-NH2)	> 10000	–
N=C(N)N[C@@H]1C[C@H](C(=O)N2C[C@H](N)C[C@@H]2C(=O)N[C@@H](Cc2ccc(O)cc2)C(N)=O)N(C(=O)[C@H]2C[C@@H](N)CN2C(=O)[C@H](CCCCNC(=O)[C@H]2C[C@@H](N)CN2C(=O)[C@H]2C[C@@H](NC(=N)N)CN2C(=O)[C@H]2C[C@@H](N)CN2)NC(=O)[C@H]2C[C@@H](N)CN2C(=O)[C@H]2C[C@@H](NC(=N)N)CN2C(=O)[C@H]2C[C@@H](N)CN2)C1	720	–
